Reference: ChEMBL document CHEMBL1128288, “7-Azetidinylquinolones as antibacterial agents. 3. Synthesis, properties and structure-activity relationships of the stereoisomers containing a 7-(3-amino-2-methyl-1-azetidinyl) moiety” (J Med Chem, 1995)
In brackets after ≈: the same amount, converted by molar mass.

Assays:
[1] = Solubility at pH 7.4 buffer.; type: physicochemical
Outline: (§1)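 Excess solid was shaken 24 h at 25 °C in water or in 0.05 M phosphate buffer pH 7.4, then filtered (0.22 µm) with the first portion discarded. The filtrate was diluted with 0.1 N HCl or NaOH and measured spectrophotometrically at the compound's absorbance maximum.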

[2] = Solubility in water was determined at 25 degrees Centigrade; type: physicochemical; outline: as §1
Bacillus cereus = test: In vitro antibacterial activity measured as minimum inhibitory concentration was evaluated on Bacillus cereus ATCC 11778 (Bc).; type: functional; settings: Bacillus cereus, ATCC 11778; read-out: MIC
Outline: (§2)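 Serial 2-fold agar dilution in Mueller Hinton medium, run side by side with reference quinolones. Inoculum 10^5 cfu/mL; compound range 0.007–16 µg/mL.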

Bacillus subtilis = test: In vitro antibacterial activity measured as minimum inhibitory concentration was evaluated on Bacillus subtilis ATCC 6633(Bs).; type: functional; settings: Bacillus subtilis, ATCC 6633; read-out: MIC; outline: as §2
Enterobacter cloacae = test: In vitro antibacterial activity measured as minimum inhibitory concentration, was evaluated on Enterobacter cloacae ATCC 23355 (Ecl).; type: functional; settings: Enterobacter cloacae, ATCC 23355; read-out: MIC
Klebsiella pneumoniae = test: In vitro antibacterial activity measured as minimum inhibitory concentration was evaluated on klebsiella pneumoniae ATCC 10031 (Kp).; type: functional; settings: Klebsiella pneumoniae, ATCC 10031; read-out: MIC
Outline: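 Serial 2-fold agar dilution in Mueller Hinton medium, run side by side with reference quinolones.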

Proteus vulgaris = test: In vitro antibacterial activity measured as minimum inhibitory concentration was evaluated on proteus vulgaris ATCC 8427 (Pv).; type: functional; settings: Proteus vulgaris, ATCC 8427; read-out: MIC; outline: as §2
Pseudomonas aeruginosa [3] = test: In vitro antibacterial activity measured as minimum inhibitory concentration was evaluated on Pseudomonas aeruginosa ATCC 10145 (Pa).; type: functional; settings: Pseudomonas aeruginosa, ATCC 10145; read-out: MIC; outline: as §2
Staphylococcus aureus [4] = test: In vitro antibacterial activity measured as minimum inhibitory concentration was evaluated on Staphylococcus aureus ATCC 25178 (Sa).; type: functional; settings: Staphylococcus aureus, ATCC 25178; read-out: MIC; outline: as §2
[5] = test system: Staphylococcus epidermidis; test: In vitro antibacterial activity measured as minimum inhibitory concentration was evaluated on Staphylococcus epidermidis ATCC 155-1 (Se).; type: functional; settings: Staphylococcus epidermidis, ATCC 155-1; read-out: MIC; outline: as §2
Enterococcus faecalis = test: In vitro antibacterial activity measured as minimum inhibitory concentration was evaluated on Streptococcus faecalis ATCC 10541 (Sf).; type: functional; settings: Enterococcus faecalis, ATCC 10541; read-out: MIC; outline: as §2
Escherichia coli [6] = test: In vitro antibacterial activity measured as minimum inhibitory concentration, was evaluated on Escherichia coli ATCC 23559(Ec).; type: functional; settings: Escherichia coli, ATCC 23559; read-out: MIC; outline: as §2
Morganella morganii = test: In vitro antibacterial activity measured as minimum inhibitory concentration was evaluated on morganella morganii ATCC 8019 (Mm).; type: functional; settings: Morganella morganii, ATCC 8019; read-out: MIC; outline: as §2
[7] = mouse, in vivo, po, 50 mg/kg
Pseudomonas aeruginosa [8] = test: In vivo efficacy as ED50 against Pseudomonas aeruginosa HS-116 by oral administration in mice.; type: functional; settings: Pseudomonas aeruginosa, po; read-out: ED50
Outline: (§3)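 Mice, 4 groups of 10, infected intraperitoneally with slightly more than the LD100 of the organism. A single oral dose was given immediately after infection, with four doses (one per group) chosen from in vitro activity. Survival was scored after one week. ED50 (total dose, mg/kg, protecting 50%) was interpolated among group survival rates.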

Staphylococcus aureus [9] = test: In vivo efficacy as ED50 against Staphylococcus aureus HS-93 by oral administration in mice.; type: functional; settings: Staphylococcus aureus, po; read-out: ED50; outline: as §3
Escherichia coli [10] = test: In vivo efficacy as ED50 against Escherichia coli HM-42 by oral administration in mice.; type: functional; settings: Escherichia coli, po; read-out: ED50; outline: as §3

SMILES	solubility [1] [µg/mL]	solubility [2] [µg/mL]	MIC (Bacillus cereus) [µg/mL]	MIC (Bacillus subtilis) [µg/mL]	MIC (Enterobacter cloacae) [µg/mL]	MIC (Klebsiella pneumoniae) [µg/mL]	MIC (Proteus vulgaris) [µg/mL]	MIC (Pseudomonas aeruginosa [3]) [µg/mL]	MIC (Staphylococcus aureus [4]) [µg/mL]	MIC [5] [µg/mL]	MIC (Enterococcus faecalis) [µg/mL]	MIC (Escherichia coli [6]) [µg/mL]	MIC (Morganella morganii) [µg/mL]	AUC [7] [ng·h/mL]	ED50 (Pseudomonas aeruginosa [8]) [mg/kg]	ED50 (Staphylococcus aureus [9]) [mg/kg]	ED50 (Escherichia coli [10]) [mg/kg]
C[C@@H](N)C(=O)N[C@@H]1CN(c2nc3c(cc2F)c(=O)c(C(=O)O)cn3C2CC2)[C@H]1C	386 (≈ 957 µM)	495 (≈ 1230 µM)	0.5 (≈ 1.24 µM)	0.12 (≈ 0.297 µM)	0.25 (≈ 0.62 µM)	0.5 (≈ 1.24 µM)	2 (≈ 4.96 µM)	8 (≈ 19.8 µM)	0.25 (≈ 0.62 µM)	1 (≈ 2.48 µM)	1 (≈ 2.48 µM)	0.25 (≈ 0.62 µM)	2 (≈ 4.96 µM)	400	–	–	–
C[C@H]1[C@H](N)CN1c1nc2c(cc1F)c(=O)c(C(=O)O)cn2C1CC1 (single isomer, unassigned)	16.5 (≈ 49.6 µM)	23 (≈ 69.2 µM)	0.015 (≈ 0.0451 µM)	0.015 (≈ 0.0451 µM)	0.015 (≈ 0.0451 µM)	0.015 (≈ 0.0451 µM)	–	0.12 (≈ 0.361 µM)	0.06 (≈ 0.181 µM)	0.06 (≈ 0.181 µM)	0.12 (≈ 0.361 µM)	0.015 (≈ 0.0451 µM)	0.015 (≈ 0.0451 µM)	19200	34	4.6	1
C[C@@H]1[C@@H](N)CN1c1c(F)cc2c(=O)c(C(=O)O)cn(-c3ccc(F)cc3)c2c1F	–	–	0.12 (≈ 0.298 µM)	0.06 (≈ 0.149 µM)	0.015 (≈ 0.0372 µM)	0.015 (≈ 0.0372 µM)	0.25 (≈ 0.62 µM)	0.5 (≈ 1.24 µM)	0.12 (≈ 0.298 µM)	0.25 (≈ 0.62 µM)	1 (≈ 2.48 µM)	0.06 (≈ 0.149 µM)	0.12 (≈ 0.298 µM)	40900	53	4.8	2.1

The next lines start with results.

solubility [1] [µg/mL]	solubility [2] [µg/mL]	MIC (Bacillus cereus) [µg/mL]	MIC (Bacillus subtilis) [µg/mL]	MIC (Enterobacter cloacae) [µg/mL]	MIC (Klebsiella pneumoniae) [µg/mL]	MIC (Proteus vulgaris) [µg/mL]	MIC (Pseudomonas aeruginosa [3]) [µg/mL]	MIC (Staphylococcus aureus [4]) [µg/mL]	MIC [5] [µg/mL]	MIC (Enterococcus faecalis) [µg/mL]	MIC (Escherichia coli [6]) [µg/mL]	MIC (Morganella morganii) [µg/mL]	AUC [7] [ng·h/mL]	SMILES	ED50 (Pseudomonas aeruginosa [8]) [mg/kg]	ED50 (Staphylococcus aureus [9]) [mg/kg]	ED50 (Escherichia coli [10]) [mg/kg]
> 500	> 500	1 (≈ 2.11 µM)	0.5 (≈ 1.05 µM)	2 (≈ 4.22 µM)	2 (≈ 4.22 µM)	16 (≈ 33.7 µM)	8 (≈ 16.9 µM)	1 (≈ 2.11 µM)	16 (≈ 33.7 µM)	8 (≈ 16.9 µM)	1 (≈ 2.11 µM)	4 (≈ 8.43 µM)	–	C[C@H](N)C(=O)N[C@@H]1CN(c2cc3c(cc2F)c(=O)c(C(=O)O)cn3-c2ccc(F)cc2F)[C@H]1C	–	–	–
> 500	> 500	16 (≈ 33.7 µM)	1 (≈ 2.11 µM)	2 (≈ 4.22 µM)	8 (≈ 16.9 µM)	8 (≈ 16.9 µM)	16 (≈ 33.7 µM)	4 (≈ 8.43 µM)	8 (≈ 16.9 µM)	16 (≈ 33.7 µM)	2 (≈ 4.22 µM)	4 (≈ 8.43 µM)	19200	C[C@H](N)C(=O)N[C@@H](C)C(=O)N[C@@H]1CN(c2nc3c(cc2F)c(=O)c(C(=O)O)cn3C2CC2)[C@H]1C	–	–	–
–	–	0.25 (≈ 0.741 µM)	0.12 (≈ 0.356 µM)	0.12 (≈ 0.356 µM)	0.06 (≈ 0.178 µM)	0.5 (≈ 1.48 µM)	2 (≈ 5.93 µM)	0.25 (≈ 0.741 µM)	0.25 (≈ 0.741 µM)	2 (≈ 5.93 µM)	0.12 (≈ 0.356 µM)	0.12 (≈ 0.356 µM)	21000	CCn1cc(C(=O)O)c(=O)c2cc(F)c(N3C[C@H](N)[C@H]3C)c(F)c21	60	5.9	3.9
–	–	0.25 (≈ 0.72 µM)	0.015 (≈ 0.0432 µM)	0.015 (≈ 0.0432 µM)	0.015 (≈ 0.0432 µM)	0.25 (≈ 0.72 µM)	0.5 (≈ 1.44 µM)	0.25 (≈ 0.72 µM)	0.12 (≈ 0.345 µM)	0.5 (≈ 1.44 µM)	0.015 (≈ 0.0432 µM)	0.015 (≈ 0.0432 µM)	8500	C[C@H]1COc2c(N3CC(C)(N)C3)c(F)cc3c(=O)c(C(=O)O)cn1c23	121	19.1	6.7
